Laboratory results from ChEMBL document CHEMBL3112470, “Design and synthesis of N₁-aryl-benzimidazoles 2-substituted as novel HIV-1 non-nucleoside reverse transcriptase inhibitors” (Bioorg Med Chem, 2014).
Active and inactive are the calls of the source. The calls are words filed in the database; no cut-off is given here.

What was measured:
[1] = system: Human immunodeficiency virus 2; experiment: Antiviral activity against HIV-2 ROD; format: functional, organism-based; conditions: ISOLATE ROD
[2] = Selectivity index, ratio of CC50 for human MT4 cells to EC50 for HIV-1 3B; format: toxicity, cell-based; conditions: read-out: Ratio CC50/EC50
Summary of the method: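 Calculated as CC50/EC50, both from MT-4 cells: CC50 from the parallel viability assay, EC50 from the 5-day HIV-1 IIIB cytopathicity assay.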

[3] = system: Human immunodeficiency virus 1; experiment: Antiviral activity against NNRTI-resistant HIV-1 RES056 harboring reverse transcriptase K103N/Y181C double mutant; format: functional, organism-based
Summary of the method: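 MT-4 cells were infected with virus at about 100 times the CCID50 per ml of cell suspension and mixed with serial compound dilutions. They were incubated 5 days at 37 °C, then viable cells were counted. EC50 is the concentration that reduces virus-induced cytopathic effect by 50%. Cytotoxicity was measured in parallel in MT-4 cells.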

[4] = Cytotoxicity against human MT4 cells assessed as cell viability; format: cell-based
Summary of the method: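 Uninfected MT-4 cells run in parallel with the antiviral assay. CC50 = concentration reducing MT-4 cell viability by 50%.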

[5] = system: Human immunodeficiency virus 1; experiment: Antiviral activity against HIV-1 3B infected in human MT4 cells assessed as inhibition of virus-induced cytopathic effect after 5 days; format: functional, organism-based; conditions: Human immunodeficiency virus 1, 3B, MT4, 120 h
Summary of the method: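 MT-4 cells infected with HIV-1 IIIB at ~100 times the CCID50 per ml, mixed 1:1 with serial compound dilutions, incubated at 37 °C for 5 days. Viable cell number then determined. EC50 = concentration reducing virus-induced cytopathicity by 50%.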

[6] = molecular target: Human immunodeficiency virus type 1 reverse transcriptase (Human immunodeficiency virus 1, UniProt Q72547); experiment: Inhibition of GST-tagged recombinant wild type HIV-1 reverse transcriptase p66/p51 RNA-dependent DNA polymerase activity expressed in Escherichia coli JM109 using dTTP as substrate after 40 mins by spectrofluorometric analysis

Compound: Cc1cc(C)cc(Cn2c(=S)[nH]c3ccc(Cl)cc32)c1
- Activity [1]: inactive
- selectivity ratio [2]: 4
- Activity [3]: inactive

Compound: Cc1cc(C)cc(Cn2c(SCC(=O)Nc3ccc(C)cc3Cl)nc3ccccc32)c1
- Activity [1]: inactive
- selectivity ratio [2]: 32.1
- CC50 [4]: 49.1 µM
- EC50 [5]: 1.53 µM
- IC50 [6]: 179 µM
- Activity [3]: inactive

Compound: Cc1cc(C)cc(S(=O)(=O)n2c(SCC(=O)Nc3ccccc3Cl)nc3ccc(Cl)cc32)c1
- Activity [1]: inactive
- selectivity ratio [2]: 56
- CC50 [4]: 99.3 µM
- EC50 [5]: 1.77 µM
- IC50 [6]: 18.6 µM
- Activity [3]: inactive

Compound: Cc1cc(C)cc(S(=O)(=O)n2c(SCC(=O)Nc3ccccc3Cl)nc3ccccc32)c1
- Activity [1]: inactive
- selectivity ratio [2]: 1220
- CC50 [4]: 107 µM
- EC50 [5]: 0.088 µM
- IC50 [6]: 51.9 µM
- Activity [3]: inactive

Compound: COC(=O)c1ccc(NC(=O)CSc2nc3ccccc3n2S(=O)(=O)c2cc(C)cc(C)c2)c(Cl)c1
- Activity [1]: inactive
- selectivity ratio [2]: 1320
- CC50 [4]: 145 µM
- EC50 [5]: 0.11 µM
- IC50 [6]: 162 µM
- Activity [3]: inactive

Compound: COC(=O)c1ccc(NC(=O)CSc2nc3ccc(Cl)cc3n2S(=O)(=O)c2cc(C)cc(C)c2)c(Cl)c1
- Activity [1]: inactive
- selectivity ratio [2]: ≥ 27
- CC50 [4]: ≥ 130 µM
- EC50 [5]: 4.82 µM
- IC50 [6]: 37.6 µM
- Activity [3]: inactive

Compound: Cc1cc(C)cc(S(=O)(=O)n2c(SCC(=O)Nc3ccc(C)cc3Cl)nc3ccccc32)c1
- Activity [1]: inactive
- selectivity ratio [2]: 135
- CC50 [4]: 5.4 µM
- EC50 [5]: 0.04 µM
- IC50 [6]: 0.55 µM
- Activity [3]: inactive

Compound: Cc1cc(C)cc(S(=O)(=O)n2c(SCC(=O)Nc3ccc(S(C)(=O)=O)cc3Cl)nc3ccc(Cl)cc32)c1
- Activity [1]: inactive
- selectivity ratio [2]: 7
- CC50 [4]: 3.59 µM
- EC50 [5]: 0.5 µM
- IC50 [6]: 2.61 µM
- Activity [3]: inactive

Compound: Cc1cc(C)cc(Cn2c(SCC(=O)Nc3ccc(C)cc3Cl)nc3ccc(Cl)cc32)c1
- Activity [1]: inactive
- selectivity ratio [2]: < 1
- CC50 [4]: 79.3 µM
- EC50 [5]: > 79.3 µM
- IC50 [6]: > 248 µM
- Activity [3]: inactive

Compound: Cc1cc(C)cc(S(=O)(=O)n2c(SCC(=O)Nc3ccccc3Br)nc3ccccc32)c1
- Activity [1]: inactive
- selectivity ratio [2]: ≥ 3930
- EC50 [5]: 0.06 µM
- IC50 [6]: 0.18 µM
- Activity [3]: inactive

Compound: Cc1cc(C)cc(Cn2c(SCC(=O)Nc3ccccc3Cl)nc3ccc(Cl)cc32)c1
- Activity [1]: inactive
- selectivity ratio [2]: 7
- CC50 [4]: 141 µM
- EC50 [5]: 19.6 µM
- IC50 [6]: > 255 µM
- Activity [3]: inactive

Compound: Cc1cc(C)cc(Cn2c(SCC(=O)Nc3ccc(S(C)(=O)=O)cc3Cl)nc3ccc(Cl)cc32)c1
- Activity [1]: inactive
- selectivity ratio [2]: < 1
- CC50 [4]: 88.8 µM
- EC50 [5]: > 88.8 µM
- IC50 [6]: 70.5 µM
- Activity [3]: inactive

Compound: Cc1cc(C)cc(Cn2c(SCC(=O)Nc3ccc(S(N)(=O)=O)cc3Cl)nc3ccc(Cl)cc32)c1
- Activity [1]: inactive
- selectivity ratio [2]: < 1
- CC50 [4]: ≥ 18.6 µM
- EC50 [5]: ≥ 22.6 µM
- IC50 [6]: 86.6 µM
- Activity [3]: inactive

Compound: Cc1cc(C)cc(Cn2c(=S)[nH]c3ccccc32)c1
- Activity [1]: inactive
- selectivity ratio [2]: 4
- CC50 [4]: 5.74 µM
- EC50 [5]: 1.3 µM
- IC50 [6]: 27.2 µM
- Activity [3]: inactive

Compound: Cc1cc(C)cc(Cn2c(SCC(=O)Nc3ccccc3[N+](=O)[O-])nc3ccccc32)c1
- Activity [1]: inactive
- selectivity ratio [2]: 184
- CC50 [4]: 194 µM
- EC50 [5]: 1.05 µM
- IC50 [6]: 3.91 µM
- Activity [3]: inactive

Compound: Cc1ccnc2c1NC(=O)c1cccnc1N2C1CC1 [NEVIRAPINE]
- CC50 [4]: > 15 µM

Compound: Cc1cc(C)cc(Cn2c(SCC(=O)Nc3ccccc3Br)nc3ccccc32)c1
- Activity [1]: inactive
- selectivity ratio [2]: ≥ 128
- CC50 [4]: ≥ 144 µM
- EC50 [5]: 1.12 µM
- IC50 [6]: 15 µM
- Activity [3]: inactive

Compound: Cc1cc(C)cc(S(=O)(=O)n2c(=S)[nH]c3ccccc32)c1
- Activity [1]: inactive
- selectivity ratio [2]: 455
- CC50 [4]: 41 µM
- EC50 [5]: 0.09 µM
- IC50 [6]: 1.35 µM
- Activity [3]: inactive

Compound: Cc1cc(C)cc(Cn2c(SCC(=O)Nc3ccccc3[N+](=O)[O-])nc3ccc(Cl)cc32)c1
- Activity [1]: inactive
- selectivity ratio [2]: ≤ 5
- CC50 [4]: 131 µM
- EC50 [5]: ≥ 26 µM
- IC50 [6]: > 249 µM
- Activity [3]: inactive

Compound: Cc1cc(C)cc(Cn2c(SCC(=O)Nc3ccccc3Cl)nc3ccccc32)c1
- Activity [1]: inactive
- selectivity ratio [2]: 99
- CC50 [4]: 111 µM
- EC50 [5]: 1.12 µM
- IC50 [6]: 42.1 µM
- Activity [3]: inactive

Compound: Cc1cc(C)cc(S(=O)(=O)n2c(SCC(=O)Nc3ccccc3[N+](=O)[O-])nc3ccccc32)c1
- Activity [1]: inactive
- selectivity ratio [2]: ≥ 652
- CC50 [4]: ≥ 26.1 µM
- EC50 [5]: 0.04 µM
- IC50 [6]: 100 µM
- Activity [3]: inactive

Compound: Cc1cc(C)cc(S(=O)(=O)n2c(SCC(=O)Nc3ccccc3Br)nc3ccc(Cl)cc32)c1
- Activity [1]: inactive
- selectivity ratio [2]: 37
- CC50 [4]: 145 µM
- EC50 [5]: 3.86 µM
- IC50 [6]: 63.5 µM
- Activity [3]: inactive

Compound: O=C1Nc2ccc(Cl)cc2[C@@](C#CC2CC2)(C(F)(F)F)O1 [EFAVIRENZ]
- CC50 [4]: > 6.34 µM
- EC50 [5]: 0.006 µM

Compound: Cc1cc(C)cc(S(=O)(=O)n2c(SCC(=O)Nc3ccc(S(N)(=O)=O)cc3Cl)nc3ccccc32)c1
- Activity [1]: inactive
- selectivity ratio [2]: 1280
- CC50 [4]: 25.6 µM
- EC50 [5]: 0.02 µM
- IC50 [6]: 18.5 µM
- Activity [3]: inactive

Compound: Cc1cc(C)cc(S(=O)(=O)n2c(=S)[nH]c3ccc(Cl)cc32)c1
- Activity [1]: inactive
- selectivity ratio [2]: 1860
- CC50 [4]: 93.1 µM
- EC50 [5]: 0.05 µM
- IC50 [6]: 1.76 µM
- Activity [3]: inactive

Compound: COC(=O)c1ccc(NC(=O)CSc2nc3ccc(Cl)cc3n2Cc2cc(C)cc(C)c2)c(Cl)c1
- Activity [1]: inactive
- selectivity ratio [2]: < 1
- CC50 [4]: 105 µM
- EC50 [5]: > 105 µM
- IC50 [6]: > 227 µM
- Activity [3]: inactive

Compound: Cc1cc(C)cc(S(=O)(=O)n2c(SCC(=O)Nc3ccccc3[N+](=O)[O-])nc3ccc(Cl)cc32)c1
- Activity [1]: inactive
- selectivity ratio [2]: > 182
- CC50 [4]: > 235 µM
- EC50 [5]: 1.3 µM
- IC50 [6]: 37 µM
- Activity [3]: inactive

Compound: COC(=O)c1ccc(NC(=O)CSc2nc3ccccc3n2Cc2cc(C)cc(C)c2)c(Cl)c1
- Activity [1]: inactive
- selectivity ratio [2]: 32
- CC50 [4]: 191 µM
- EC50 [5]: 6.03 µM
- IC50 [6]: 40.3 µM
- Activity [3]: inactive

Compound: Cc1cc(C)cc(Cn2c(SCC(=O)Nc3ccc(S(N)(=O)=O)cc3Cl)nc3ccccc32)c1
- Activity [1]: inactive
- selectivity ratio [2]: 530
- CC50 [4]: 111 µM
- EC50 [5]: 0.21 µM
- IC50 [6]: 1.02 µM
- Activity [3]: inactive

Compound: Cc1cc(C)cc(Cn2c(SCC(=O)Nc3ccc(S(C)(=O)=O)cc3Cl)nc3ccccc32)c1
- Activity [1]: inactive
- selectivity ratio [2]: 196
- CC50 [4]: 106 µM
- EC50 [5]: 0.54 µM
- IC50 [6]: 1.93 µM
- Activity [3]: inactive

Compound: Cc1cc(C)cc(S(=O)(=O)n2c(SCC(=O)Nc3ccc(S(C)(=O)=O)cc3Cl)nc3ccccc32)c1
- Activity [1]: inactive
- selectivity ratio [2]: > 5540
- CC50 [4]: > 222 µM
- EC50 [5]: 0.04 µM
- IC50 [6]: 0.12 µM
- Activity [3]: inactive

Compound: Cc1cc(C)cc(Cn2c(SCC(=O)Nc3ccccc3Br)nc3ccc(Cl)cc32)c1
- Activity [1]: inactive
- selectivity ratio [2]: 5
- CC50 [4]: 174 µM
- EC50 [5]: 32.5 µM
- IC50 [6]: > 233 µM
- Activity [3]: inactive

Compound: Cc1cc(C)cc(S(=O)(=O)n2c(SCC(=O)Nc3ccc(S(N)(=O)=O)cc3Cl)nc3ccc(Cl)cc32)c1
- Activity [1]: inactive
- selectivity ratio [2]: 38
- CC50 [4]: 23.4 µM
- EC50 [5]: 0.62 µM
- IC50 [6]: 3.04 µM
- Activity [3]: inactive

Compound: Cc1cc(C)cc(S(=O)(=O)n2c(SCC(=O)Nc3ccc(C)cc3Cl)nc3ccc(Cl)cc32)c1
- Activity [1]: inactive
- selectivity ratio [2]: > 149
- CC50 [4]: > 234 µM
- EC50 [5]: 1.57 µM
- IC50 [6]: 46.4 µM
- Activity [3]: inactive
